INS promoter act = activators of insulin promoter-driven GFP, primary screen, imaging, TRM-6 cells (human fetal islet line), eGFP reporter, cell count | actives 0.81% (n = 130,000) | plate-scaled: unstimulated 0, stimulated control 100 | activation, % at 2 µM;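 active = activation at 2 µM above a set limit, confirmed on inspection of the cell images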;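 also: share of cells whose green reporter signal exceeds an intensity cutoff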
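test system = TRM-6 insulin promoter–eGFP reporter cells | benchmarks = stimulated versus unstimulated wells as plate controls | read-out basis = percent cells above green-intensity threshold, converted to percent activation versus plate controls | detection = fixed-cell fluorescence microscopy, eGFP plus Hoechst | incubation = tamoxifen pre-incubation 15 h overnight, then compound exposure 48 h at 37 °C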
Each line names hits and unclear results; the compound was inactive in the other large screens; [ ] = another dose, or the depositor's remark. Shown is part of a subset that was picked to be rich in hits.

CC(=O)N1CCc2cc(N=NC3=C(O)CCCC3=O)ccc21	none
CCC(=O)Nc1nc2nc(C)cc(=O)n2[nH]1	none
COc1ccc(NC(=O)CC(C)c2ccccc2)c([N+](=O)[O-])c1 (stereo not drawn)	INS promoter act 443
O=[N+]([O-])c1ccc(Cl)c(/C=N/N2CCN(c3ccccc3)CC2)c1	none
CCOC(=O)c1sc(NC(=O)c2ccccc2F)c(C(N)=O)c1C	none
CCOC(=O)c1c(C)[nH]c(C(=O)OCC(=O)NC2CCS(=O)(=O)C2)c1C (stereo not drawn)	none
Cc1ccc(C)c(C(=O)Cn2ncc(Cl)c(Cl)c2=O)c1	none
COCCn1c(C)cc(C(=O)CN2CCCCC2)c1C	none
COc1ccc(-c2[nH]ncc2CN2CCC(N3CCSCC3)CC2)c(F)c1	none
Cc1nn(-c2ccccc2)c(C)c1NC(=O)COc1ccc(F)cc1Cl	none
COC(=O)C1C(=O)NCC1c1ccccc1 (stereo not drawn)	none
O=C(O)CCc1ccc(-c2cccs2)n1CC1CCCO1 (stereo not drawn)	none
CCOC(=O)COc1ccc2c3c(c(=O)oc2c1C)CCC3	INS promoter act 518.8
O=C(CCc1nc2ccccc2[nH]c1=O)OCC(=O)c1ccc(Cl)cc1	none
CCCn1nnc(NC(=O)c2ccc(Br)cc2)n1	none
CC(C)(C)c1ccc(/C=N/NC(=S)NC2CCCCC2)cc1	INS promoter act 421.4
O=C(Nc1cccnc1)c1ccc(COc2ccccc2Cl)o1	none
C=C(C)CC(NCCc1ccccc1)c1ccco1 (stereo not drawn)	INS promoter act 669.2[fluoresces]
Fc1ccc(-c2csc(N3CCSCC3)n2)cc1	none
Cc1ccc(CNC(=O)CSc2nc3ccsc3c(=O)n2NC(=O)c2ccccc2)cc1	none
Cn1c(=O)c(NCCc2ccccc2)c2c3c(cccc31)C(=O)c1ccccc1-2	INS promoter act 170.3[may fluoresce]
Cc1cc(-c2ccccc2)nc(Cl)c1C#N	none
CCSc1nnc(NC(=O)CSc2nnc(Cc3cccn3C)n2-c2ccc(C)cc2)s1	none
CCCCCC(=O)NNC(=O)c1ccc(-c2ccccc2)cc1	none
Cc1nn(Cc2c(F)c(F)c(F)c(F)c2F)c(C)c1NC(=O)c1c([N+](=O)[O-])c(C)nn1C	none
CC(CC(=O)Nc1nc2ccccc2[nH]1)c1ccccc1 (stereo not drawn)	none
CCOc1cc(CN2CCN(C(=O)c3ccco3)CC2)ccc1OC	none
CCN(CC)C(=O)CSCc1cnn(-c2ccccc2)c1-n1cccc1	none
O=C(O)/C=C/C(=O)Nc1ccc(NC(=O)c2ccccc2)c(Cl)c1	none
CC1CN(CCOc2ccc([N+](=O)[O-])cc2)CC(C)O1 (stereo not drawn)	none
Cc1ccc(Oc2ncnc(N)c2[N+](=O)[O-])cc1C	INS promoter act 311.8
Cc1snc(S(=O)(=O)Cc2c(Cl)cccc2Cl)c1C#N	none
Cc1cc(NC(=O)CCC(=O)N(c2ccccc2)C(C(=O)NC2CCCC2)c2cccs2)no1 (stereo not drawn)	none
Cc1ccc(-n2c(-c3cccc(C)c3)n[nH]c2=S)cc1	none
Cc1ccc(C(=O)COC(=O)CCc2nc3ccccc3[nH]c2=O)cc1C	none
O=C(c1cc(Sc2cccc(Cl)c2)nc2ccccc12)N1CCN(c2ccccn2)CC1	none
O=[N+]([O-])c1ccc(/C=C/C2=NN(c3ccccc3)C(c3ccco3)C2)cc1 (stereo not drawn)	INS promoter act 284.6[fluoresces]
Cn1nnnc1SCC(=O)Nc1ccccc1[N+](=O)[O-]	none
O=C(NC1CCCCC1)n1c(=O)oc2ccccc21	none
COC(=O)C1=C(C)NC(=S)NC1c1ccc(-c2cccc(Cl)c2)o1 (stereo not drawn)	none
Cc1cc(C(F)F)nn1CC(=O)NCc1ccccc1F	none
N#C/C(=C\c1ccc(N2CCCCC2)o1)C(=O)Nc1cccc(Br)c1	none
CCc1nnc(NC(=O)CSc2nnc(Cc3ccccc3)n2-c2ccccc2)s1	none
O=c1cc(NCCc2ccccc2)c2ccccc2o1	none
CCOc1ccccc1NC(=O)COn1nnc2ccccc21	none
Cc1ccc(NC(=O)c2ccc(-n3cccn3)c([N+](=O)[O-])c2)cc1C	INS promoter act 218
CCC(C)(C)NC(=O)C(c1ccc(OC)cc1)N(Cc1cccs1)C(=O)CCC(=O)Nc1cc(C)on1 (stereo not drawn)	INS promoter act 600.0
N#C/C(=C\c1sc(N2CCOCC2)nc1-c1ccccc1)C(=O)Nc1cccc2ccccc12	INS promoter act 223
c1ccc(Oc2cc(-n3cccn3)ncn2)cc1	none
Cc1ccc(S(=O)(=O)NNC(=O)NC23CC4CC(CC(C4)C2)C3)cc1	none
O=C(c1ccco1)N1CCN(C(c2ccc(F)cc2)c2nnnn2Cc2cccs2)CC1 (stereo not drawn)	none
Cc1cc(N2C(=O)CC(C(C)c3ccccc3)C2=O)no1 (stereo not drawn)	none
Cc1cc(C)c2nc(SCC(=O)Nc3ccccc3N3CCOCC3)c(C#N)cc2c1	none
Cc1ccc(NC(=O)c2ccccc2NS(=O)(=O)c2ccc(Cl)s2)cc1S(=O)(=O)N1CCOCC1	none
CCOC(=O)C1C(=O)CC(O)(c2ccccc2)CC1c1ccccc1 (stereo not drawn)	INS promoter act 142.9
Cc1cc(C)cc(Oc2ccccc2/C=N\O)c1	INS promoter act 223.3
CCCC(C)NC(=S)Nc1cc(C)cc(C)c1 (stereo not drawn)	none
CC(=O)Nc1sc(C)c(C)c1C(=O)OCC(=O)Nc1cc(S(=O)(=O)N2CCCCC2)ccc1Cl	none
Cc1cccc(NC(=O)COc2ccc(/C=N\n3cnnc3)cc2)c1	none
CC(OC(=O)CCc1nc2ccccc2[nH]c1=O)c1ccccc1 (stereo not drawn)	INS promoter act 471
CCCOc1cccc(NC(=O)OC2CCN(C)CC2)c1	none
COc1ccccc1OC(=O)c1ccc(SC)cc1OC	none
Cc1cc(NC(=O)CSc2nc3ccsc3c(=O)n2NC(=O)c2ccccc2)no1	INS promoter act 435.7
Cc1nn(-c2ccccc2)cc1C(=S)Nc1ccccc1	none
CCc1ccc(S(=O)(=O)/N=C2\C=CC(=O)c3ccccc32)cc1	INS promoter act 326.7
COC(=O)c1ccc(C(=O)OC)c(NC(=O)C(C)(C)C)c1	none
CCOc1cc(C(=O)NC(=S)Nn2cnnc2)cc(OCC)c1OCC	none
CCOC(=O)c1cc(C)n(CCCN2CCOCC2)c1C	INS promoter act 86.2
CCOC(=O)C1CCCN(C(=O)CCc2ccccc2)C1 (stereo not drawn)	none
Cn1ncc(Cl)c1C(=O)Nc1sc2c(c1C(N)=O)CCC2	none
COc1ccc(-c2c(C#N)c(N)nc3c2CCCC3)cc1OC	none
Cc1cccc(NC2=C(NCCO)C(=O)c3ccccc3C2=O)c1	none
Cn1cc2c(=O)n(/N=C/c3ccccc3)cnc2n1	none
C/C(=N\NC(=O)c1ccccc1-n1cccc1)C1CC1	none
COc1ccc(OCCN2C(=O)c3ccccc3C2=O)cc1	none
N#C/C(=C\c1ccc([N+](=O)[O-])o1)C(=O)Nc1ccc(F)cc1	INS promoter act 400.0
S=C(Nc1ccc(Oc2ccc(NC(=S)NC3CCCCC3)cc2)cc1)NC1CCCCC1	none
Cc1occc1C(=O)N1CCN(Cc2ccccc2)CC1	none
CCOC(=O)CCN(Cc1sccc1C)S(=O)(=O)c1ccc(F)cc1	INS promoter act 77.4
CCC(NC(=O)COc1ccc([N+](=O)[O-])cc1)c1ccccc1 (stereo not drawn)	none
Cc1oncc1C(=O)NC1CCCCC1	none
CCOC(=O)c1c(-c2ccncc2)csc1N	INS promoter act 460.0
CCN(CC)S(=O)(=O)c1ccc(F)cc1	none
CCOc1ccc(NC(=O)c2sc(N3CCOCC3)nc2-c2ccccc2)cc1	none
O=C(COc1ccc(Cl)cc1)NCc1nnc(SCC(=O)N2CCCC2)o1	none
Cc1ccc(S(=O)(=O)NC(=O)c2cc(C)n(-c3cc(S(=O)(=O)N4CCOCC4)ccc3N3CCCC3)c2C)cc1	none
CCC(/C=N/NC(=O)C(=O)N/N=C/C(CC)CC)CC	none
